Source: PubChem
TRPC6 inhibitor: mouse TRPC6 channel inhibitors, primary screen, cell-based, HEK293, membrane potential dye; Short transient receptor potential channel 6 (Mus musculus), Q61143; ACh-evoked depolarization; hits give low values; B-score at 10 µM; hit rate 1.1% among 310,000; AID 2553, 2010;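 active = B-score under library mean minus 3 SD, initial fluorescence not abnormally high, positive integrated signal ratio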;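 note: B-score derived from integrated fluorescence ratio over the kinetic read; more negative B-score means stronger inhibition of depolarization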
Target sequence (Q61143 whole entry, looked up): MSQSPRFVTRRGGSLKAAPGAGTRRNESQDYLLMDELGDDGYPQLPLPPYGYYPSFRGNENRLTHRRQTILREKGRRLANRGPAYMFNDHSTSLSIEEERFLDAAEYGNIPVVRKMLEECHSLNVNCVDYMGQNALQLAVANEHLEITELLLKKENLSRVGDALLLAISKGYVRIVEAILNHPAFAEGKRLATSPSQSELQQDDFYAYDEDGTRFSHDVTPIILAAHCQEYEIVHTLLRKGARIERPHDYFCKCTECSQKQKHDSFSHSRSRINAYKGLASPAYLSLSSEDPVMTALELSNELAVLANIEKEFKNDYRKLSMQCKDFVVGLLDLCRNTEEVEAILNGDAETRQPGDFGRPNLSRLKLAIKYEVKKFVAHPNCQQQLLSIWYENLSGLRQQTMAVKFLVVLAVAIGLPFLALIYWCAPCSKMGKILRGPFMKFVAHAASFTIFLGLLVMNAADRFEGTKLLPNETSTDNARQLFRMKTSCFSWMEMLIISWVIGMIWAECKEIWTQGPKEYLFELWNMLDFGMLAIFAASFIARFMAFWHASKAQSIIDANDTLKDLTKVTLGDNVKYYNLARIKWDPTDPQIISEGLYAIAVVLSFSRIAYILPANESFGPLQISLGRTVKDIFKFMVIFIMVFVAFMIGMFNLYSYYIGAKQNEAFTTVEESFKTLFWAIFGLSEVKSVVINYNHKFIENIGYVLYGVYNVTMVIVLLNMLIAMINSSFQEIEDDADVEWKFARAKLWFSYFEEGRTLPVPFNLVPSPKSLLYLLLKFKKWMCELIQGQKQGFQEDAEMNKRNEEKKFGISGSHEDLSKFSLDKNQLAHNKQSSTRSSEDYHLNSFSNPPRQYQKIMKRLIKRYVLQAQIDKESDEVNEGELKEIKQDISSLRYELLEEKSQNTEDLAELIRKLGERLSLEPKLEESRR
TRPC6 activator: mouse TRPC6 channel activators, primary screen, cell-based, HEK293, membrane potential dye. HEK293-TRPC6 membrane potential dye fluorescence; hits give high values. AID 2550, 2010. Short transient receptor potential channel 6 (Mus musculus), Q61143. hit rate 0.13% among 310,000. B-score at 10 µM;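 active = B-score of the integrated fluorescence ratio above library mean plus 3 SD, and starting fluorescence ratio within library mean plus 5 SD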;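 note: higher score means more depolarization so channel activation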
TRPC4 PAM: positive allosteric modulators of TRPC4, primary screen, cell-based, mouse TRPC4beta, HEK293 mu-opioid, Fluo-4 calcium; AID 2227, 2009; DAMGO EC20, Fluo-4 Ca2+ flux; hits give high values; Short transient receptor potential channel 4 (Mus musculus), Q9QUQ5; B-score at 10 µM; hit rate 0.42% among 310,000;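 active = B-score of calcium response area above 5 SD of library B-scores, with initial fluorescence ratio within 5 SD of library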;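 note: B-score of integrated fluorescence ratio over time as area under calcium response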
TRPC4 block: inhibitors of mouse TRPC4 channel, primary screen, Fluo4 calcium, HEK293 TRPC4beta/mu-opioid cells. Short transient receptor potential channel 4 (Mus musculus), Q9QUQ5. DAMGO-evoked Fluo4 calcium flux; hits give low values. B-score at 10 µM. hit rate 0.39% among 300,000. AID 2247, 2010;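 active = B-score over 3 SD under the library average, no early fluorescence shift, positive overall ratio signal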
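Assay system: TRPC4beta/mu-opioid receptor HEK293 cell line; compound dosing: single concentration per test compound; detection: Fluo4 Ca2+ flux fluorescence; evaluation: per-well B score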
TRPC4 agonist: activators of mouse TRPC4 channel, primary screen, Fluo4 calcium, HEK293 TRPC4beta/mu-opioid cells | Short transient receptor potential channel 4 (Mus musculus), Q9QUQ5 | hit rate 0.49% among 310,000 | Fluo4 calcium fluorescence; hits give high values | B-score at 10 µM;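 active = B-score above 5 SD of library B-scores, and initial fluorescence ratio not above library mean plus 5 SD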;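 note: positive B-score marks a calcium rise read as TRPC4 activation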
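Technique: kinetic Fluo4 calcium fluorescence; Test system: TRPC4beta and mu-opioid receptor HEK293 stable cells; Measure: B-scored integrated calcium fluorescence ratio; Benchmarks: low control buffer alone, high control maximal DAMGO; Schedule: 45 min room-temperature Fluo4 loading, 110 s read.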
TRPC4 sel inh 2: mouse TRPC4 off-target activity of TRPC6 inhibitors, second screen | inhibition, % at 10 µM | hit rate 42% among 920 | shares compounds with TRPC6 inhibitor | HEK293 TRPC4/MOR, membrane potential dye fluorescence; channel activated by saturating DAMGO dose;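 active = compounds whose fluorescence signal differed from control wells by over 3 SD, either direction, in both duplicate plates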
TRPC4 spec: mouse TRPC4 modulation by TRPC6 hits, confirmation, selectivity assay for TRPC6 inhibitor project, cell-based, HEK293 TRPC4/mu-opioid, membrane potential dye; shares compounds with TRPC6 inhibitor; membrane potential fluorescence; activity change, negative = inhibition, % at 10 µM; hit rate 61% among 920; AID 2777, 2010;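 active = rise or fall in signal beyond 3 SD of buffer-only wells in both replicate plates, either sign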;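 note: integrated kinetic ratio of fluorescence range over baseline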
HEK293 MPD ctr 2-1: nonspecific membrane potential effects, parental HEK293, confirmation, counter-screen for TRPC6 inhibitor project, cell-based, second counter screen. shares compounds with TRPC6 inhibitor. parental HEK293 membrane potential dye fluorescence; maximal acetylcholine challenge after compound addition. signal change vs control, % at 10 µM. hit rate 31% among 920;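 active = membrane potential signal moving either way by over 3 SD of the maximum-effect control, in both duplicate plates, meaning non-specific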
HEK293 MPD ctr-1: membrane potential modulation in parental HEK293, confirmation, counter-screen for TRPC6 inhibitor project, cell-based. shares compounds with TRPC6 inhibitor. parental HEK293 membrane potential dye fluorescence. membrane potential signal change, % at 10 µM. hit rate 60% among 920;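 active = membrane potential signal shifting up or down by more than 3 SD of buffer-only wells, on both duplicate plates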
HEK293 MPD ctr-2: parental HEK293 membrane potential modulation, confirmation, counter-screen for TRPC6 modulator project, cell-based; hit rate 51% among 2,400; shares compounds with TRPC6 inhibitor; membrane potential signal change, % at 10 µM; AID 488924, 2010; membrane potential dye fluorescence;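 active = membrane potential signal moves up or down beyond 5 SD from buffer-only wells, on both duplicate plates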
HEK293 MPD ctr 2-2: parental HEK293 nonspecific activity of TRPC6 modulators, second screen; hit rate 14% among 2,400; AID 488926; inhibition, % at 10 µM; shares compounds with TRPC6 inhibitor; membrane potential dye fluorescence; after compound, maximal acetylcholine stimulation;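 active = membrane potential signal drops by more than 5 SD from the mean control signal, in both duplicate plates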;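 note: plate controls were acetylcholine ECmax control wells for no effect and buffer only wells for full effect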
TRPC4 ctr mod: TRPC4 modulation by TRPC6 hit compounds, confirmation, selectivity assay for TRPC6 modulator project, cell-based, HEK293 TRPC4/mu-opioid, membrane potential dye, mouse | shares compounds with TRPC6 inhibitor | AID 488927, 2010 | membrane potential fluorescence | percent change from control (negative = decrease, positive = increase), % at 10 µM | hit rate 69% among 2,400;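 active = membrane potential signal moved up or down beyond 5 SD of buffer control wells, in both duplicate plates, actives on both sides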;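 note: plate controls were assay buffer wells for no effect and DAMGO maximal-effect wells for full effect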
TRPC4 ctr inh 2: second check of whether TRPC6 modulators also affect mouse TRPC4; shares compounds with TRPC6 inhibitor; HEK293 TRPC4/mu-opioid, membrane potential dye fluorescence; stimulated with maximal-effect DAMGO; inhibition, % at 10 µM; hit rate 55% among 2,400; AID 488928;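 active = drop in membrane potential signal beyond 5 SD of the control wells in both duplicate plates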;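 note: TRPC4 counter screen for TRPC6 hits run under conditions tuned for TRPC6 not TRPC4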
TRPC6 inh conf: mouse TRPC6 channel inhibitors, confirmation, HEK293 cells, membrane potential dye, duplicate; shares compounds with TRPC6 inhibitor; ACh-evoked depolarization; inhibition, % at 10 µM; hit rate 43% among 3,300; AID 488960, 2010;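 active = fluorescence ratio falls more than 5 SD below the full-stimulation control mean, in both duplicate runs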;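 note: integrated fluorescence ratio of peak minus minimum over baseline after agonist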
TRPC6 act conf: mouse TRPC6 channel activators, confirmation, HEK293 cells, membrane potential dye, duplicate; shares compounds with TRPC6 inhibitor; HEK293-TRPC6 membrane potential dye fluorescence, FDSS; activation, % at 10 µM; hit rate 11% among 2,800; AID 488961, 2010;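 active = ratio signal rise beyond 5 SD above unstimulated control wells' mean, seen in both duplicate runs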;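 note: plate controls were buffer EC0 wells for no effect and acetylcholine ECmax response for full effect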
An asterisk follows results filed as active. This is a sample that favours compounds with a hit; in the whole collection about 2.3% have one here.

How did CCCCCNC(=O)Cn1c(=O)c2c(ncn2CC(C)C)n(Cc2ccccc2)c1=O do in these assays?
TRPC6 inhibitor: inactive; TRPC6 activator: inactive; TRPC4 PAM: inactive; TRPC4 block: inactive; TRPC4 agonist: inactive

How did CC1CCc2sc3ncnc(N4CCN(CCO)CC4)c3c2C1 (stereo not given) do in these assays?
TRPC6 inhibitor: inactive; TRPC6 activator: inactive; TRPC4 PAM: inactive; TRPC4 block: inactive; TRPC4 agonist: inactive

How did COc1ccc(Cl)c2sc(N(CCN(C)C)C(=O)c3ccc4c(c3)OCCO4)nc12 do in these assays?
TRPC6 inhibitor: -9.6*; TRPC6 activator: inactive; TRPC4 PAM: 46*; TRPC4 block: inactive; TRPC4 agonist: inactive; HEK293 MPD ctr-2: -122%*; HEK293 MPD ctr 2-2: 90%*; TRPC4 ctr mod: -40%*; TRPC4 ctr inh 2: 90%*; TRPC6 inh conf: 72%*; TRPC6 act conf: inactive

What do the screens show for `C[n+]1ccccc1/C=C/c1ccc([N+](=O)[O-])cc1`?
TRPC6 inhibitor: -7.3*; TRPC6 activator: inactive; TRPC4 PAM: inactive; TRPC4 block: inactive; TRPC4 agonist: inactive; HEK293 MPD ctr-2: -250%*; HEK293 MPD ctr 2-2: 110%*; TRPC4 ctr mod: -40%*; TRPC4 ctr inh 2: 52%*; TRPC6 inh conf: 64%*; TRPC6 act conf: inactive

Results for O=c1nc(-c2ccccc2)cc(-c2ccccc2)[nH]1 ?
TRPC6 inhibitor: inactive; TRPC6 activator: inactive; TRPC4 PAM: inactive; TRPC4 block: inactive; TRPC4 agonist: inactive

How did CN(C)CCOC1c2ccccc2CSc2ccccc21 (stereo not given) do in these assays?
TRPC6 inhibitor: -7.8*; TRPC6 activator: inactive; TRPC4 PAM: inactive; TRPC4 block: inactive; TRPC4 agonist: inactive; TRPC4 sel inh 2: inactive; TRPC4 spec: 5.7%*; HEK293 MPD ctr 2-1: 40%*; HEK293 MPD ctr-1: 6.8%*; TRPC6 inh conf: 53%*

How did OCCN1CCN(c2ncnc3sc(-c4ccccc4)cc23)CC1 do in these assays?
TRPC6 inhibitor: -6.2*; TRPC6 activator: inactive; TRPC4 PAM: inactive; TRPC4 block: inactive; TRPC4 agonist: inactive; HEK293 MPD ctr-2: inactive; HEK293 MPD ctr 2-2: inactive; TRPC4 ctr mod: -9.5%*; TRPC4 ctr inh 2: 36%*; TRPC6 inh conf: inactive; TRPC6 act conf: inactive

What do the screens show for `O=C(c1cc(COc2ccc(F)cc2Cl)on1)N1CC2C[C@@H]3CC1C[C@H](C2)C3`?
TRPC6 inhibitor: inactive; TRPC6 activator: inactive; TRPC4 PAM: inactive; TRPC4 block: inactive; TRPC4 agonist: inactive

Results for CC(C)C(=O)Nc1c2c(nc3ccccc13)N(C)CC2 ?
TRPC6 inhibitor: inactive; TRPC6 activator: inactive; TRPC4 PAM: inactive; TRPC4 block: inactive; TRPC4 agonist: inactive

What do the screens show for `O=[N+]([O-])c1ccccc1CCc1cnc(Cl)s1`?
TRPC6 inhibitor: inactive; TRPC6 activator: inactive; TRPC4 PAM: inactive; TRPC4 block: inactive; TRPC4 agonist: inactive

What do the screens show for `COc1ccc(C(=O)c2c3ccc(C(F)(F)F)cc3[n+]([O-])n2CCCN)cc1`?
TRPC6 inhibitor: -5.7*; TRPC6 activator: inactive; TRPC4 PAM: inactive; TRPC4 block: inactive; TRPC4 agonist: inactive; HEK293 MPD ctr-2: inactive; HEK293 MPD ctr 2-2: inactive; TRPC4 ctr mod: -9.5%*; TRPC4 ctr inh 2: 47%*; TRPC6 inh conf: 48%*; TRPC6 act conf: inactive

Results for C[C@]12C=CC(=O)C=C1CC[C@@H]1C2=CC[C@]2(C)[C@@H](C(=O)CN3CCN(c4cc(N5CCCC5)nc(N5CCCC5)n4)CC3)CC[C@@H]12 ?
TRPC6 inhibitor: -6.7*; TRPC6 activator: inactive; TRPC4 PAM: inactive; TRPC4 block: inactive; TRPC4 agonist: inactive; HEK293 MPD ctr-2: -238%*; HEK293 MPD ctr 2-2: inactive; TRPC4 ctr mod: -54%*; TRPC4 ctr inh 2: 64%*; TRPC6 inh conf: 69%*; TRPC6 act conf: inactive

What do the screens show for `O=C(CCn1c(=O)[nH]c2ccsc2c1=O)N1CCN(c2cccc(Cl)c2)CC1`?
TRPC6 inhibitor: -13*; TRPC6 activator: 15*; TRPC4 PAM: inactive; TRPC4 block: inactive; TRPC4 agonist: inactive; HEK293 MPD ctr-2: inactive; HEK293 MPD ctr 2-2: inactive; TRPC4 ctr mod: inactive; TRPC4 ctr inh 2: inactive; TRPC6 inh conf: 56%*; TRPC6 act conf: 94%*
